Data on 1 compound can be found in ChEMBL document CHEMBL3853360, “Combined Interactions with I1-, I2-Imidazoline Binding Sites and α2-Adrenoceptors To Manage Opioid Addiction” (ACS Med Chem Lett, 2016).

In test [1] the target is T1, Adrenergic receptor alpha-2 (Rattus norvegicus, UniProt P22086+P19328+P22909).
T1 sequence (P22086 whole entry): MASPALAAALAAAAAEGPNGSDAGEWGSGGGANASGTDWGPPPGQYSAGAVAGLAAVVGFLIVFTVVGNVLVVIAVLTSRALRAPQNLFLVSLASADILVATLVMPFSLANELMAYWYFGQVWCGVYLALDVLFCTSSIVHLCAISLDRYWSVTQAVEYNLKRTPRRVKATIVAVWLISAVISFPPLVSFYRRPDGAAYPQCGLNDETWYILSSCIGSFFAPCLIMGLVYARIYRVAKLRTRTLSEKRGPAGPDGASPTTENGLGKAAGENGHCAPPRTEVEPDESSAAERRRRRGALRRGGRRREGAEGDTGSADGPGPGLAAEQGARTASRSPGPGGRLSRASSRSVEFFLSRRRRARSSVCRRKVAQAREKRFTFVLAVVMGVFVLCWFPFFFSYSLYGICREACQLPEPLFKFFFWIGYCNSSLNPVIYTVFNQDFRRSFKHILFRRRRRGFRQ
T1 sequence (P19328 whole entry): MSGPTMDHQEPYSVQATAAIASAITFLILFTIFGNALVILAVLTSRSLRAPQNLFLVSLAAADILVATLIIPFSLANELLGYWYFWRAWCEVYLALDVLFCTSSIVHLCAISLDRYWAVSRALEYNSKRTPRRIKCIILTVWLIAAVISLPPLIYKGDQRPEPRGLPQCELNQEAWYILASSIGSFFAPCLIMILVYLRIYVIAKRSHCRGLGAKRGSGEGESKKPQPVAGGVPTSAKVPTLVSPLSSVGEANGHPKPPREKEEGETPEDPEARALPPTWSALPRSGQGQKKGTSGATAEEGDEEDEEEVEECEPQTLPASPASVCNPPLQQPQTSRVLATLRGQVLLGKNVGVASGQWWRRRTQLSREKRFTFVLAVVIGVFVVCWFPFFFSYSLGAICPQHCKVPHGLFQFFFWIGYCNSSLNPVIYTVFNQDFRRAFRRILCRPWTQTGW
T1 sequence (P22909 whole entry): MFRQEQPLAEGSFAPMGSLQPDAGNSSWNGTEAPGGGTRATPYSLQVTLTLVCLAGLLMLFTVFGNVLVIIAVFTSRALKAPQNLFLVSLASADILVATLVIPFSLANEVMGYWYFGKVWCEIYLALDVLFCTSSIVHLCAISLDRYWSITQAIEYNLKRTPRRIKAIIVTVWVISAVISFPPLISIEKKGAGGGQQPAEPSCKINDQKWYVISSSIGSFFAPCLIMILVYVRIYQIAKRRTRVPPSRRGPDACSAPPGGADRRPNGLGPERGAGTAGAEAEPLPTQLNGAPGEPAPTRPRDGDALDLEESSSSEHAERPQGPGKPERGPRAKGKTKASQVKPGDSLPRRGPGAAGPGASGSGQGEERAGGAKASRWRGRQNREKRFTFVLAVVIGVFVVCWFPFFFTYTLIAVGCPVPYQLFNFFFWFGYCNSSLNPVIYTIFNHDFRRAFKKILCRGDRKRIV
Description: Displacement of [3H]-RX 821002 from alpha2-AR in Sprague-Dawley rat brain membranes after 30 mins by liquid scintillation counting. The class given is cell membranes, Membrane. Put shortly:
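Radioligand competition binding with pKi determined by displacement. I1 sites: [125I]-p-iodoclonidine on rat kidney membranes. I2 sites: [3H]-2-BFI on rat brain membranes. α2-ARs: [3H]-RX821002 on rat brain membranes.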

Test [2] deals with T2, Alpha-2C adrenergic receptor (Homo sapiens, UniProt P18825).
T2 sequence (P18825 whole entry): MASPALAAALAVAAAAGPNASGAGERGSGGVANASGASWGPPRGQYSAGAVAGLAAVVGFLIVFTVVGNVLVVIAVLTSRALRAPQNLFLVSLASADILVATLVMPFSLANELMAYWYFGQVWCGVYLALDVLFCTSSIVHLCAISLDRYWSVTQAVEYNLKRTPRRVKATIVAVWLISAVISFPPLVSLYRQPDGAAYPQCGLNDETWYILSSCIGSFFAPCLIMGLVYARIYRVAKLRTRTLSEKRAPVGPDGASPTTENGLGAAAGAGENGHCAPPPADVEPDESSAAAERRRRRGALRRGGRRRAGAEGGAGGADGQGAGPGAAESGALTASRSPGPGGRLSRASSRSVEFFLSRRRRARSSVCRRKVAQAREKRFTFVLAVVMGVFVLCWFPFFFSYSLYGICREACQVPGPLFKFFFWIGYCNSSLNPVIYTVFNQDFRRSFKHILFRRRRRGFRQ
In words: Agonist activity at human alpha2c-AR expressed in CHO cells assessed as rate of acidification after 240 mins by cytosensor microphysiometric analysis. The class given is cell-based. In a few lines: (§1)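 Functional assay in CHO cells stably expressing a single human α2-AR subtype (α2A, α2B or α2C), read on a Cytosensor microphysiometer. Outputs are pEC50, intrinsic activity and, for antagonism, pKb. Intrinsic activity is expressed as a fraction of the full agonist (−)-noradrenaline, set at 1. Values are mean ± SEM of 3–5 separate experiments.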

In test [3] the target is T3, Alpha-2B adrenergic receptor (Homo sapiens, UniProt P18089).
T3 sequence (P18089 whole entry): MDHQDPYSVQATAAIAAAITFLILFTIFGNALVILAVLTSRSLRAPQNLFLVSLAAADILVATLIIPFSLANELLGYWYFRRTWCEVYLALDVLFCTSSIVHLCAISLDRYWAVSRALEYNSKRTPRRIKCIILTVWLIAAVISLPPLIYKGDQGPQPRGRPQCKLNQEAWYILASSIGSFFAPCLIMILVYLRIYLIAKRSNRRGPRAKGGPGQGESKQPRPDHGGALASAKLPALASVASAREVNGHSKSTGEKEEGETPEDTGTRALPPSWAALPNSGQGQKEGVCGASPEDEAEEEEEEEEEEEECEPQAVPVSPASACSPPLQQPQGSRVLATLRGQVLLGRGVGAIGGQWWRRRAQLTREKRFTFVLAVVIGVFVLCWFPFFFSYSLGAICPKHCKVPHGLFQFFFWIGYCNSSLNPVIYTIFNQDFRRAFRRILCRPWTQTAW
In words: Agonist activity at human alpha2b-AR expressed in CHO cells assessed as rate of acidification after 240 mins by cytosensor microphysiometric analysis. Type of test: cell-based. Put shortly: as §1

Test [4] in a line: Reduction in morphine dependence expression in CD1 mouse assessed as inhibition of naloxone-precipitated forepaw tremor frequency at 10 mg/kg, ip administered acutely 15 mins prior to naloxone challenge relative to control. The class given is functional, organism-based.
Test [5] in a line: Reduction in morphine dependence expression in CD1 mouse assessed as inhibition of naloxone-precipitated teeth chattering frequency at 10 mg/kg, ip administered acutely 15 mins prior to naloxone challenge relative to control. The class given is functional, organism-based.
Test [6] is described as follows: Reduction in morphine dependence expression in CD1 mouse assessed as inhibition of naloxone-precipitated jumping at 10 mg/kg, ip administered acutely 15 mins prior to naloxone challenge relative to control. Type of test: functional, organism-based.

The pKi is the negative decadic logarithm of the Ki, by convention in mol/L. Higher therefore signals a small Ki. By EC50 is commonly meant the concentration that produces a half-maximal response. By inhibition is commonly meant the change of the read-out against control, counted positive when it falls. For `Cc1ccccc1NCC1=NCCN1`, in test [1], the pKi came out at 7.73. In addition, the results for the EC50 in test [2] and in test [3] were 21.9 nM and 3160 nM, respectively. The results for the inhibition in test [4], in test [5] and in test [6] were 93%, 93% and 98%, respectively.
